Source: PubChem (several laboratories)
m-calpain inh: blocks pig calpain II enzyme activity | AID 1236 | inhibition, % at 16 µM | purified calpain II, fluorogenic peptide substrate, 30 min | 220,000 tested, 0.37% active;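 active = inhibition above about 50%, limit read from the data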
Cl transport mod: KCC2 (human) Cl- transport modulation | KCC2 cells, thallium flux FluoZin-2 fluorescence | B-score of Tl+ flux slope (higher = more flux/activation; lower = inhibition) at 10 µM | 190,000 tested, 2.2% active | AID 1456;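 active = thallium flux slope and its plate-corrected score both differing from the plate sample mean at a set confidence after two filtering rounds, in either direction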;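 also: slope of fluorescence scaled to starting intensity during 10 to 20 s after thallium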
ROMK primary: modulates human ROMK potassium channel activity; P48048; Tet-inducible ROMK, thallium flux fluorescence; actives lie on both sides; B-score at 10 µM; 130,000 tested, 2% active; AID 1918;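 active = signal ratio slope over the read window, or its plate-corrected B-score, at least 3 SD from the plate mean, either direction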;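 also: B-score of the F/F0 ratio slope over 7 to 12 s after thallium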
Target sequence (P48048 whole entry, looked up): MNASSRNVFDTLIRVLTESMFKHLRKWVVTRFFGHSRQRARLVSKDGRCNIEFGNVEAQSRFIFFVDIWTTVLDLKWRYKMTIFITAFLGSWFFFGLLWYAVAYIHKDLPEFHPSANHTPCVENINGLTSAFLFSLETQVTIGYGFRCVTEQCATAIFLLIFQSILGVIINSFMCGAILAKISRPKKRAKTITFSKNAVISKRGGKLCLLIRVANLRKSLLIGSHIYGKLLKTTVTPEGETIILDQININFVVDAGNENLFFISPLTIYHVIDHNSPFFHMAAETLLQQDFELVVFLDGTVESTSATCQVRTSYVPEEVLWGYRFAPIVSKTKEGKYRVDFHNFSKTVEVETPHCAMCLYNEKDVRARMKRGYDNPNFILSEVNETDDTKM
Arbovirus anti: arbovirus infection inhibition; arbovirus infection cell-based antiviral screen; inhibition, % at 10 µM; 200,000 tested, 0.37% active; in the data active = inhibition above about 30%
PKD1 kinase inh: blocks activity of human protein kinase D1. Q15139. PKD1 kinase fluorescence polarization assay. inhibition, % (no concentration beside the values). 200,000 tested, 0.056% active; in the data active = inhibition above about 50%
MDM2 E3 inh: inhibitors of human Mdm2 E3 ubiquitin ligase | cell-based MDM2 ubiquitination luciferase reporter, 2 h; 0 = plate control, 100 = twice control, blank-subtracted | 210,000 tested, 0.11% active | signal enhancement, % at 5 µM | Q00987;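 active = signal enhancement of 30% or more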;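 also: luminescence tracks abundance of the self-degrading MDM2-luciferase fusion protein; higher signal means inhibition of MDM2 E3 ligase activity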
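Test system: stable mammalian line carrying autodegrading MDM2–luciferase fusion reporter; quantity: 2000 cells in each well; times: 4 h cell settling then 2 h compound exposure, 37 °C; detection: luminescence with SteadyLite reagent, 15 min at room temperature; evaluation: percent signal gain over controls, blank-subtracted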
ROMK hit retest: retested hit modulating human ROMK potassium channel | shares compounds with ROMK primary | AID 1917 | 3,000 tested, 54% active | ROMK thallium flux, fluorescence ratio; stronger effect = lower value | normalized thallium flux (F/F0 slope) at 10 µM;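 active = Flux at 10 µM at least 3 SD below or above vehicle control mean in one or both replicates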
Large screens that a line does not name were inactive (follow-up assays come after a bar, where shown). Hits are enriched below; roughly 3.7% of the tested compounds scored in any of these assays.

Cc1cc(C)cc(-n2nnn(C3C/C(=N/NC(N)=S)C4OCC3O4)c2=S)c1 (stereo unspecified)	none
Cc1cccc(NC(=O)c2ccc(CN3CCN(Cc4ccccc4)CC3)cc2)c1	ROMK primary -2.1 | ROMK hit retest inconclusive
Cc1ccc2c(c1)COc1c3ccc(C(=O)NC(C)C)cc3nn1-2	none (no result: ROMK primary, Arbovirus anti, PKD1 kinase inh)
CC(=O)N(C)c1ccc(N=Nc2c(C)[nH]n(C(N)=S)c2=O)cc1	none
CC(=O)c1c(C)[nH]c(C(=O)OCCCCN2C(=O)c3ccccc3C2=O)c1C	none (no result: ROMK primary) | ROMK hit retest 0.061
Cc1ccc(C(C(=O)NC2CCCCC2)N(Cc2ccco2)C(=O)Cc2c[nH]c3ccccc23)o1 (stereo unspecified)	none (no result: Cl transport mod, ROMK primary) | ROMK hit retest inconclusive
NC(=S)Nc1cccc(Cl)c1	none (no result: Arbovirus anti, PKD1 kinase inh)
C=CCOc1ccccc1CN1CCC(CO)(CCOc2ccccc2)CC1	none (no result: Cl transport mod)
CCOC(=O)c1c(NC(=O)CSc2nnc(C)c(=O)[nH]2)sc(C)c1C	none
COC(=O)c1c(NC(=O)c2ccc(C)c(S(=O)(=O)Nc3ccccc3C)c2)sc2c1CCCC2	none (no result: Cl transport mod, ROMK primary)
Oc1c(Cl)cc(Cl)cc1/C=N/c1nccs1	ROMK primary 3.1 | ROMK hit retest 0.1
O=C(N/N=C/C(Br)=C\c1ccccc1)c1ccc2nc[nH]c2c1	none (no result: ROMK primary)
COC(=O)c1ccc(Oc2cc(C)nc(-n3nc(C)cc3C)n2)cc1	ROMK primary 4.9 | ROMK hit retest inactive
Cc1ccc2nc(=O)c(NNc3ccccc3)cnc2c1	ROMK primary 6.6 | ROMK hit retest 0.11
O=C(NC(=S)Nc1ccccn1)c1ccc([N+](=O)[O-])cc1	none
Cc1c(/C=N/NC(=O)C(NC(=O)c2ccc3c(c2)OCO3)C(C)C)c2ccccc2n1C (stereo unspecified)	ROMK primary 1.58 (no result: MDM2 E3 inh) | ROMK hit retest inactive
Cc1cc(C(=O)Nc2ccccc2)oc(=O)c1	none (no result: ROMK primary, Arbovirus anti, PKD1 kinase inh)
O=C(C1CC1)N1CCC(c2nc(-c3ccc(S(=O)(=O)N4CCCC4)cc3)no2)CC1	none
COC(=O)c1c(C)oc2ccc(NS(=O)(=O)c3cccs3)cc12	ROMK primary -4 | ROMK hit retest inconclusive
Cc1ccc(CNc2cc(-c3nn4c(C)nnc4s3)ccc2C)s1	none
CC(=O)Nc1sc(N/N=C/c2ccccc2)nc1-c1ccc(C)cc1	none (no result: ROMK primary, Arbovirus anti, PKD1 kinase inh) | ROMK hit retest inactive
Cc1noc(C)c1COc1ccc(CC(=O)NC2CCCCCC2)cc1	none
CN(C)C(=S)c1ccccc1	none (no result: ROMK primary, Arbovirus anti, PKD1 kinase inh) | ROMK hit retest inactive
OCCC1CN(Cc2nc(-c3ccccc3)cs2)CCN1CCc1ccccc1 (stereo unspecified)	none
O=C(CSc1ccccc1)Nc1cc(S(=O)(=O)N2CCOCC2)ccc1N1CCOCC1	none
C=CCN(CC=C)S(=O)(=O)c1ccc(NC(=S)NC(=O)/C=C/c2cccc3ccccc23)cc1	none
O=C(O)c1ccc(N2C(=O)c3ccc(C(=O)c4cccc([N+](=O)[O-])c4)cc3C2=O)cc1	ROMK primary 2.2 | ROMK hit retest inactive
CCCCCc1ccc(OCCOCCn2c[n+](C)c3ccccc32)c(CCCCC)c1	none (no result: ROMK primary) | ROMK hit retest 0.046
CC(C)C(c1nnnn1CC1CCCO1)N1CCN(Cc2ccc3c(c2)OCO3)CC1 (stereo unspecified)	none
OCC(Cc1ccccc1)Nc1c2ccccc2nc2ccccc12 (stereo unspecified)	ROMK primary -6.4 | ROMK hit retest 0.041
Cc1c(C(=O)N2CCC(Cc3ccccc3)CC2)cccc1[N+](=O)[O-]	none
N=c1c2c(-c3ccccc3)c(-c3ccccc3)n(Cc3ccco3)c2ncn1CCCn1ccnc1	ROMK primary -5.6 | ROMK hit retest 0.048
CCOC(=O)c1c(C)n(C)c2ccc(OC)c(NC(=O)CN3CCCCC3)c12	ROMK primary -4.1 | ROMK hit retest 0.056
O=c1c2ccccc2nnn1COc1ccc(Cl)cc1Br	none
Cc1csc(N/N=C/c2ccc(O)c([N+](=O)[O-])c2)n1	none
Cc1cc(C)nc(N/N=C/c2sccc2C)n1	ROMK primary -19 | ROMK hit retest inactive
NCCCNc1ccc([N+](=O)[O-])cc1C(F)(F)F	ROMK primary -8.3 | ROMK hit retest 0.066
COP(=O)(OC)c1nc(-c2ccccc2)oc1N1CCOCC1	none
CCCNC(=O)c1nnsc1S(=O)c1ccc(Cl)cc1 (stereo unspecified)	ROMK primary -6.4 | ROMK hit retest 0.055
COc1cccc(OCCNc2cc(N3CCOCC3)ccc2[N+](=O)[O-])c1	none
